Source: ChEMBL document CHEMBL3421570, “Combinatorial Libraries As a Tool for the Discovery of Novel, Broad-Spectrum Antibacterial Agents Targeting the ESKAPE Pathogens” (J Med Chem, 2015)
Calls of active or inactive are those of the source.

Columns and labels:
Type in all cases: functional
Staphylococcus aureus = assay: Antimicrobial activity against Staphylococcus aureus assessed as inhibition of microbial growth after 24 hrs
In short: (§1)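 Broth microdilution against multidrug-resistant clinical ESKAPE isolates. Overnight cultures (TSB for Gram-positives, LB for Gram-negatives) diluted 1:1000 in fresh medium, compound in DMF (≤2.0% DMF) added at decreasing concentrations, 37°C.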

Enterobacter cloacae = assay: Antimicrobial activity against Enterobacter cloacae assessed as inhibition of microbial growth after 24 hrs; in short: as §1
Klebsiella pneumoniae = assay: Antimicrobial activity against Klebsiella pneumoniae assessed as inhibition of microbial growth after 24 hrs; in short: as §1
Acinetobacter baumannii = assay: Antimicrobial activity against Acinetobacter baumannii assessed as inhibition of microbial growth after 24 hrs; in short: as §1
Enterococcus faecium = assay: Antimicrobial activity against Enterococcus faecium assessed as inhibition of microbial growth after 24 hrs; in short: as §1
Pseudomonas aeruginosa = assay: Antimicrobial activity against Pseudomonas aeruginosa assessed as inhibition of microbial growth after 24 hrs; in short: as §1

Measured: MIC

CCCCCCCN1C(=N)NC[C@@H]1CCCCN1C[C@@H](CCC)NC1=N
inactive: all assays above

CCC[C@@H]1CN(CCCC[C@H]2CNC(=N)N2CC2CCCCC2)C(=N)N1CCc1cccc(C)c1
inactive: all assays above

CCCCCCCN1C(=N)NC[C@@H]1CCCCN1C[C@H]([C@@H](C)CC)N(CC(C)CC)C1=N (some centres not stated)
inactive: all assays above

Cc1cccc(CCN2CCN(CCCC[C@H]3CNC(=N)N3CC3CCC(C)CC3)C2=N)c1 (some centres not stated)
inactive: all assays above

Cc1cccc(CCN2CCN(CCCC[C@H]3CNC(=N)N3CC3CCCCC3)C2=N)c1
inactive: all assays above

CCC(C)CN1CCN(CCCC[C@H]2CNC(=N)N2CC2CCC(C)CC2)C1=N (some centres not stated)
inactive: all assays above

CCC[C@@H]1CN(CCCC[C@H]2CNC(=N)N2CC2CCCCC2)C(=N)N1
inactive: all assays above

N=C1NCCN1CCCC[C@H]1CNC(=N)N1CC1CCCCC1
inactive: all assays above

CCCCCCCN1C(=N)NC[C@@H]1CCCCN1CCN(CCc2cccc(C)c2)C1=N
inactive: all assays above

CCCCCCCN1C(=N)NC[C@@H]1CCCCN1C[C@H]([C@@H](C)CC)NC1=N
inactive: all assays above

CCCCCCCN1C(=N)NC[C@@H]1CCCCN1C[C@@H](CCC)N(CCc2cccc(C)c2)C1=N
inactive: all assays above

CC[C@H](C)[C@H]1CN(CCCC[C@H]2CNC(=N)N2CC2CCC(C)CC2)C(=N)N1CCc1cccc(C)c1 (some centres not stated)
inactive: all assays above

CCC(C)CN1CCN(CCCC[C@H]2CNC(=N)N2CC2CCCCC2)C1=N (some centres not stated)
inactive: all assays above

CCC(C)CN1C(=N)N(CCCC[C@H]2CNC(=N)N2CC2CCC(C)CC2)C[C@@H]1[C@@H](C)CC (some centres not stated)
inactive: all assays above

CCC(C)CN1C(=N)N(CCCC[C@H]2CNC(=N)N2CC2CCCCC2)C[C@@H]1[C@@H](C)CC (some centres not stated)
inactive: all assays above

CCC[C@@H]1CN(CCCC[C@H]2CNC(=N)N2CC2CCC(C)CC2)C(=N)N1CCc1cccc(C)c1 (some centres not stated)
inactive: all assays above

CCCCCCCN1C(=N)NC[C@@H]1CCCCN1CCNC1=N
inactive: all assays above

CCCCCCCN1C(=N)NC[C@@H]1CCCCN1C[C@@H](CCC)N(CC(C)CC)C1=N (some centres not stated)
inactive: all assays above

CCCCCCCN1C(=N)NC[C@@H]1CCCCN1C[C@H]([C@@H](C)CC)N(CCc2cccc(C)c2)C1=N
inactive: all assays above

CCC[C@@H]1CN(CCCC[C@H]2CNC(=N)N2CC2CCCCC2)C(=N)N1CC(C)CC (some centres not stated)
inactive: all assays above

CCCCCCCN1C(=N)NC[C@@H]1CCCCN1CCN(CC(C)CC)C1=N (some centres not stated)
inactive: all assays above

CCC[C@@H]1CN(CCCC[C@H]2CNC(=N)N2CC2CCC(C)CC2)C(=N)N1 (some centres not stated)
inactive: all assays above

CCC[C@@H]1CN(CCCC[C@H]2CNC(=N)N2CC2CCC(C)CC2)C(=N)N1CC(C)CC (some centres not stated)
inactive: all assays above

CC1CCC(CN2C(=N)NC[C@@H]2CCCCN2CCNC2=N)CC1 (some centres not stated)
inactive: all assays above

CC[C@H](C)[C@H]1CN(CCCC[C@H]2CNC(=N)N2CC2CCCCC2)C(=N)N1
inactive: all assays above

CC[C@H](C)[C@H]1CN(CCCC[C@H]2CNC(=N)N2CC2CCC(C)CC2)C(=N)N1 (some centres not stated)
inactive: all assays above

CC[C@H](C)[C@H]1CN(CCCC[C@H]2CNC(=N)N2CC2CCCCC2)C(=N)N1CCc1cccc(C)c1
inactive: all assays above
